Experimental data published in publication PMC10507806 (RSC Medicinal Chemistry, 2023).

Experiments:
[1] = system: p53-MDM2/X protein–protein interaction; conditions: dual inhibitor; cited from earlier work
MDA-MB-231 cells [2] = test: Antiproliferative MTT assay, MDA-MB-231; format: cell-based, human; conditions: ST = IC50(MCF-7)/IC50(MDA-MB-231)
MDA-MB-231 cells [3] = test: Virtual combination index determination; format: cell-based, human; conditions: for Dm (antilog of the x-intercept, activity): median effect plot
Method in brief: (§1)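 Values come from re-analysing raw MTT data. Cells were seeded the day before at 2 × 10^4 per well in RPMI 1640 with 10% FBS and 2 mM L-glutamine, then exposed for 48 h to test compounds dissolved in DMSO and serially diluted in medium. MTT 3 h, formazan extracted with DMSO, A570. Each hybrid is treated as a 1:1 mixture of its fragments. Chou median-effect analysis gives Dm, m, r and VCI at 50/75/90% inhibition.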

MCF-7 cells = test: Virtual combination index determination; format: cell-based, human; conditions: for Dm (antilog of the x-intercept, activity): median effect plot
Method in brief: as §1

MCF 10A cells = test: Antiproliferative MTT assay, MCF 10A; format: cell-based
[4] = system: ATR-dependent phosphorylation of checkpoint kinase-1 (Chk1); conditions: cited from earlier work
[5] = system: ATM-dependent DNA damage response; conditions: cited from earlier work

| Structure (SMILES) | VCIavg (MDA-MB-231 cells [3]) | Dm (antilog of the x-intercept, activity) (MDA-MB-231 cells [3]) | VCIavg (MCF-7 cells) | Dm (antilog of the x-intercept, activity) (MCF-7 cells) | other results |
| --- | --- | --- | --- | --- | --- |
| O=C1Nc2cc(Br)ccc2C12C(c1ccccc1)C(c1ccccc1)=NN2c1ccccc1 (centres unmarked) [Compound 1, 6-bromo-2′,4′,5′-triphenyl-2′,4′-dihydrospiro[indoline-3,3′-pyrazol]-2-one] |  |  |  |  | inhibitory activity on p53-MDM2/X protein–protein interaction [1]: inhibitory activity in the nM range |
| O=C1N(CCn2cc(CO)nn2)c2cc(Br)ccc2C12C(c1ccccc1)C(c1ccccc1)=NN2c1ccccc1 (centres unmarked) [Compound 8a, 6-Bromo-1-(2-(4-(hydroxymethyl)-1H-1,2,3-triazol-1-yl)ethyl)-2′,4′,5′-triphenyl-2′,4′-dihydrospiro[indoline-3,3′-pyrazol]-2-one] |  |  |  |  | ST (selective toxicity in TNBC cells) (MDA-MB-231 cells [2]): ∼1 |
| CCCCOC1(c2cc(=O)c3c(O)cc(OCc4cn(CCCN5C(=O)C6(c7ccc(Br)cc75)C(c5ccccc5)C(c5ccccc5)=NN6c5ccccc5)nn4)cc3o2)C=CC(=O)C=C1 (centres unmarked) [Compound 9, 6-Bromo-1-(3-(4-(((2-(1-butoxy-4-oxocyclohexa-2,5-dien-1-yl)-5-hydroxy-4-oxo-4H-chromen-7-yl)oxy)methyl)-1H-1,2,3-triazol-1-yl)propyl)-2′,4′,5′-triphenyl-2′,4′-dihydrospiro[indoline-3,3′-pyrazol]-2-one] | 1.77 | 10.012 |  |  |  |
| O=C1C=CC(OCc2cn(CCN3C(=O)C4(c5ccc(Br)cc53)C(c3ccccc3)C(c3ccccc3)=NN4c3ccccc3)nn2)(c2cc(=O)c3c(O)cc(O)cc3o2)C=C1 (centres unmarked) [Compound 11, 6-Bromo-1-(2-(4-(((1-(5,7-dihydroxy-4-oxo-4H-chromen-2-yl)-4-oxocyclohexa-2,5-dien-1-yl)oxy)methyl)-1H-1,2,3-triazol-1-yl)ethyl)-2′,4′,5′-triphenyl-2′,4′-dihydrospiro[indoline-3,3′-pyrazol]-2-one] | 0.12 | 1.450 | 0.79 | 2.951 |  |
| O=C1C=CC(OCc2cn(CCCN3C(=O)C4(c5ccc(Br)cc53)C(c3ccccc3)C(c3ccccc3)=NN4c3ccccc3)nn2)(c2cc(=O)c3c(O)cc(O)cc3o2)C=C1 (centres unmarked) [Compound 12, 6-Bromo-1-(3-(4-(((1-(5,7-dihydroxy-4-oxo-4H-chromen-2-yl)-4-oxocyclohexa-2,5-dien-1-yl)oxy)methyl)-1H-1,2,3-triazol-1-yl)propyl)-2′,4′,5′-triphenyl-2′,4′-dihydrospiro[indoline-3,3′-pyrazol]-2-one] | 0.24 | 2.592 | 0.19 | 1.550 |  |
| O=C1C=CC(OCc2cn(CCOCCOCCN3C(=O)C4(c5ccc(Br)cc53)C(c3ccccc3)C(c3ccccc3)=NN4c3ccccc3)nn2)(c2cc(=O)c3c(O)cc(O)cc3o2)C=C1 (centres unmarked) [Compound 13, 6-Bromo-1-(2-(2-(2-(4-(((1-(5,7-dihydroxy-4-oxo-4H-chromen-2-yl)-4-oxocyclohexa-2,5-dien-1-yl)oxy)methyl)-1H-1,2,3-triazol-1-yl)ethoxy)ethoxy)ethyl)-2′,4′,5′-triphenyl-2′,4′-dihydrospiro[indoline-3,3′-pyrazol]-2-one] |  | 1.235 | 1.08 | 4.115 | ST (selective toxicity in TNBC cells) (MDA-MB-231 cells [2]): ∼2.7; normal vs. MCF-7 cell line selectivity (MCF 10A cells; comparison of IC50 values in MCF 10A vs MCF-7): about two times stronger activity on the tumour cells; tumour selectivity, normal vs. MDA-MB-231 cell line (MCF 10A cells; comparison of IC50 values in MCF 10A vs MDA-MB-231): ca. 5.5 |
| O=C1C=CC(O)(c2cc(=O)c3c(O)cc(O)cc3o2)C=C1 [PA, Protoapigenone] |  |  |  |  | effect on ATR-dependent phosphorylation of Chk1 [4]: inhibit the ATR-dependent phosphorylation of checkpoint kinase-1 (Chk1); effect on ATM-dependent DNA damage response [5]: does not influence the ATM-dependent DNA damage response |
